Values after ≈ are worked out from the molar mass of the structure shown. One block for each compound: values may come before it. Active and inactive are the calls of the source.
What was measured:
[1] = biological target: T1, DNA topoisomerase 2-alpha (Homo sapiens, UniProt P11388); assay: Inhibition of human topoisomerase 2alpha mediated decatenation at 30 uM using kDNA as susbtrate preincubated for 20 mins followed by substrate and ATP addition and measured after 1 hr by ethidium bromide staining based gel electrophoresis method relative to control
How it was run: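 Human TOP2A (3 U) preincubated 20 min at 37 °C with compound at 30 μM in 1.2% DMSO. Reaction started with 2 mM ATP and 35 ng kDNA and run 1 h at 37 °C. Products resolved on 0.8% agarose in TBE with 0.2 μg/mL ethidium bromide; decatenated bands compared with vehicle.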

[2] = biological target: T1, DNA topoisomerase 2-alpha; assay: Poison activity at topoisomerase 2alpha in human SW620 cells assessed as induction of DNA double stranded break by measuring gamma H2AX phosphorylation up to 40 uM after 6 hrs by Hoechst-33342 staining based immunofluorescence assay; assay type: cell-based
How it was run: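 SW620 monolayers, 20,000 cells per well, treated with compound for 6 or 24 h. Fixed in 4% paraformaldehyde, then permeabilised and blocked. Stained with γ-H2AX antibody overnight at 4 °C, FITC secondary antibody, and Hoechst 33342, then imaged at 20x.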

[3] = Clearance in CD-1 mouse at 50 mg/kg, ip by LC-MS/MS analysis; assay type: ADME, organism-based; settings: in vivo
How it was run: (§1)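 Female CD-1 mice, single IP injection at 50 mg/kg in 100% DMSO. Sampling from 0.25 to 24 h, three mice per time point (21 per compound). Heparinised blood was spun to plasma, mixed 1:1 with acidified acetonitrile (0.1% formic acid or 0.1% TFA depending on compound), centrifuged, then measured by LC-MS/MS.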

[4] = Drug metabolism in CD-1 mouse active microsomes assessed as CYP450-mediated oxidative phase 1 metabolite formation measured within 30 mins by LC-MS/MS analysis; assay type: ADME; settings: 0.5 h
[5] = Metabolic stability in CD-1 mouse inactive microsomes incubated for 1 hr by LC-MS/MS analysis; assay type: ADME, Microsome
SW-620 [6] = assay: Anticlonogenic activity against human SW620 cells assessed as loss of cancer stem cell stemness by measuring inhibition of colony formation at 10 uM incubated for 24 hrs followed by replating and measured after 7 days by clonogenic assay; assay type: functional, cell-based
[7] = Half life in CD-1 mouse microsomes measured up to 1 hr by LC-MS analysis; assay type: ADME, Microsome
How it was run: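 Female CD-1 mouse liver microsomes (0.5 mg/mL), substrate 1 μg/mL and 1.5 mM NADPH in 0.1 M phosphate buffer pH 7.4 at 37 °C. Samples taken from 0 to 60 min and quenched with an equal volume of acetonitrile. Parent compound remaining measured by LC-MS/MS without internal standard.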

[8] = Half life of terminal disposition phase in CD-1 mouse at 50 mg/kg, ip by LC-MS/MS analysis; assay type: ADME, organism-based; settings: in vivo, read-out: t1/2lambda (converted); how it was run: as §1
Mus musculus = assay: Apparent volume of drug distribution in CD-1 mouse at 50 mg/kg, ip by LC-MS/MS analysis; assay type: ADME, organism-based; settings: in vivo; how it was run: as §1
SW-620 [9] = assay: Cytotoxicity against human SW620 organoids assessed as cell death with loss of membrane integrity after 72 hrs by CellTox Green assay; assay type: functional, cell-based; settings: SW-620, 72 h
How it was run: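 SW620 tumor organoids exposed 72 h to inhibitor over 0–40 μM together with CellTox Green Express (0.5X). Whole-well mean fluorescence imaged (ex 488, em 500–550 nm). Normalised to lysis buffer as 0% viability and 0.4% DMSO as 100% viability.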

[10] = Cmax in CD-1 mouse at 50 mg/kg, ip by LC-MS/MS analysis; assay type: ADME, organism-based; design: dose 50 mg/kg, route intraperitoneal; settings: in vivo; how it was run: as §1
[11] = Tmax in CD-1 mouse at 50 mg/kg, ip by LC-MS/MS analysis; assay type: ADME, organism-based; settings: in vivo; how it was run: as §1
[12] = Drug metabolism in CD-1 mouse active microsomes assessed as metabolite formation at rate of first-order kinetics by LC-MS/MS analysis; assay type: ADME, Microsome
[13] = biological target: T1, DNA topoisomerase 2-alpha; assay: Inhibition of topoisomerase 2alpha dependent TCF transcription in human SW620 organoids transduced with TOPflash luminescent reporter after 72 hrs by luciferase based TOPFlash reporter gene assay
How it was run: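 SW620 cells stably carrying pCDH-TOPflash-luc grown as organoids: 5,000 cells per U-bottom well in phenol red-free RPMI with 5% FBS and 2% Matrigel, 72 h. Inhibitor then applied 72 h. One-Glo luciferase and CellTiter-Glo 3D added 1:1. Luciferase signal normalised to viability, then to DMSO controls.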

SW-620 [14] = assay: Antiinvasive activity in human SW620 organoids transduced with NucLight-Red virus assessed as inhibition of cell invasion at 10 uM incubated for 72 hrs and measured after 72 hrs by matrigel based fluorescence analysis; assay type: functional
How it was run: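 NucLight-Red-labelled SW620 organoids treated 72 h at 10 μM in 0.1% DMSO, then dissociated. 5,000 live cells per well seeded in 50% Matrigel in the upper chamber of a migration plate, 0.5% FBS above and 20% FBS below. Invading cells tracked by bottom-side fluorescence over days, six replicates per condition.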

[15] = AUC(0 to t) in CD-1 mouse at 50 mg/kg, ip by LC-MS/MS analysis; assay type: ADME, organism-based; settings: in vivo; how it was run: as §1
[16] = Aqueous solubility of compound in PBS at 1 mg after 18 hrs by UV based analysis; assay type: physicochemical
How it was run: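 Undissolved material removed by centrifugation at 5,000g for 45 min. UV absorption compared with a fully saturated 1-propanol solution; solubility derived by linear regression.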

[17] = biological target: T1, DNA topoisomerase 2-alpha; assay: Inhibition of topoisomerase 2alpha in human SW620 organoids transfected with VimPro-GFP reporter assessed as reversion of epithelial-mesenchymal transition by measuring reduction in vimentin expression at 10 uM after 72 hrs by Hoechst 33342 staining based GFP reporter gene assay
How it was run: (§2)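 SW620 cells stably carrying VimPro-GFP or EcadPro-mCherry (puromycin selected) grown as organoids and dosed 72 h. Stained with 16 μM Hoechst 33342 for 1 h and imaged as 15 z-layers, 26.5 μm apart. Nuclei segmented and GFP- or mCherry-positive cells counted above background thresholds. Percent positive cells normalised to DMSO.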

[18] = biological target: T1, DNA topoisomerase 2-alpha; assay: Inhibition of topoisomerase 2alpha dependent TCF transcription in human SW620 organoids transduced with TOPflash luminescent reporter at 10 uM after 72 hrs by luciferase based TOPFlash reporter gene assay
[19] = biological target: T1, DNA topoisomerase 2-alpha; assay: Inhibition of topoisomerase 2alpha in human SW620 organoids transfected with EcadPro-RFP reporter assessed as reversion of epithelial-mesenchymal transition by measuring increase in E-cadherin expression at 10 uM after 72 hrs by Hoechst 33342 staining based mCherryRFP reporter gene assay; how it was run: as §2
[20] = biological target: T1, DNA topoisomerase 2-alpha; assay: Inhibition of human topoisomerase 2alpha mediated decatenation using kDNA as susbtrate preincubated for 20 mins followed by substrate and ATP addition and measured after 1 hr by ethidium bromide staining based gel electrophoresis method
How it was run: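 IC50 from decatenation gels: TOP2A at 4 U per reaction, compound as 2-fold serial dilutions from 58.6 nM to 30 μM, 20 min preincubation. Then 2 mM ATP plus 35 ng kDNA for 1 h at 37 °C. Gels were 0.8% agarose with ethidium bromide, with decatenated and catenated DNA marker lanes.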

[21] = Drug metabolism in CD-1 mouse active microsomes assessed as CYP450-mediated oxidative phase 1 metabolite formation by LC-MS/MS analysis

T1 sequence (P11388 whole entry): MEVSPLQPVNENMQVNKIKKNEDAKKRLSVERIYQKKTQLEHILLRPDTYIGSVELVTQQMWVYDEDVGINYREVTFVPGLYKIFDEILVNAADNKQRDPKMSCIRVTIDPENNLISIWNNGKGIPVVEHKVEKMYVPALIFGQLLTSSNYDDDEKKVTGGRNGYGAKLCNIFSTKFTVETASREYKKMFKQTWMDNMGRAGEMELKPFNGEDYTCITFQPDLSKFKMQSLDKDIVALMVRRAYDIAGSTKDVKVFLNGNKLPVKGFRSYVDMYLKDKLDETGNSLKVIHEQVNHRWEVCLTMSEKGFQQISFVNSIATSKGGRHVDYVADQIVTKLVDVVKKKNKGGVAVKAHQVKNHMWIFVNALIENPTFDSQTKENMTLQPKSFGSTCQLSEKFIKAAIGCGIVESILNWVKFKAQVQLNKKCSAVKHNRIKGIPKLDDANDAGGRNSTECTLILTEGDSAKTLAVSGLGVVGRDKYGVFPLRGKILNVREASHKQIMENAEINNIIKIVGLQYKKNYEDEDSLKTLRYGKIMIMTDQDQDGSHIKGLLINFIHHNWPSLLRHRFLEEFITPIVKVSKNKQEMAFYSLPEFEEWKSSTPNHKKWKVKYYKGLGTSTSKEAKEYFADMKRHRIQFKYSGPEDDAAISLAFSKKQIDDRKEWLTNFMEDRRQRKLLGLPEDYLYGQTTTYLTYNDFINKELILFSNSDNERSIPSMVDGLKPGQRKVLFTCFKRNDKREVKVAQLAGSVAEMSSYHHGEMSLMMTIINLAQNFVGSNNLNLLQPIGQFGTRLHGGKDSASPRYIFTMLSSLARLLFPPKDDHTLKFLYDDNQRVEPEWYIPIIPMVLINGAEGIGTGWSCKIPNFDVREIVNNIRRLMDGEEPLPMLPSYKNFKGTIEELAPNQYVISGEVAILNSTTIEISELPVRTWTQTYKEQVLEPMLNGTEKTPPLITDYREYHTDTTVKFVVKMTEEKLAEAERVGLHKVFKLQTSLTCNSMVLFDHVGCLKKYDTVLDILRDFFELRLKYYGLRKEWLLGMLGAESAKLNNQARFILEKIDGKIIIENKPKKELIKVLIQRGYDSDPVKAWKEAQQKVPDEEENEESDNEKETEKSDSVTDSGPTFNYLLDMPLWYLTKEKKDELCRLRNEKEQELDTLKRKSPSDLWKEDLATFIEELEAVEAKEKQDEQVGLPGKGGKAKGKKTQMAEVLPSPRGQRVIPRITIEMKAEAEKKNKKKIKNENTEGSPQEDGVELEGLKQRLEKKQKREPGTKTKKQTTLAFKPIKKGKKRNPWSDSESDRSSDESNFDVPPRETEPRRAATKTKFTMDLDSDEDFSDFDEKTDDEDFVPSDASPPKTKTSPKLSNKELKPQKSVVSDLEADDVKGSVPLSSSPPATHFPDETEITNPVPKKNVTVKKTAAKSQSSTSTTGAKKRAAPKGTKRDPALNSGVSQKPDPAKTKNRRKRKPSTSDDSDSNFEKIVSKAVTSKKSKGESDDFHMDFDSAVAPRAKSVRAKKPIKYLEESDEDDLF

inhibition [1]: 0%
SMILES: CC(=O)Nc1ccc2c(-c3ccco3)ccnc2c1O

SMILES: Cn1ccc2c(c1=O)C(=O)c1nccc3c1c-2nc1ccccc13 [NEOAMPHIMIDINE]
Activity [2]: Not Active

inhibition [1]: 0%
SMILES: CC(=O)Nc1ccc2c(-c3cc(Cl)ccc3O)ccnc2c1O

inhibition [1]: 4%
SMILES: O=C(CN1CCOCC1)Nc1ccc2c(-c3cc(F)ccc3O)ccnc2c1O

inhibition [1]: 0%
SMILES: COc1ccc(F)cc1-c1ccnc2c(OC)c(NC(C)=O)ccc12

CL/F [3]: 3.71 L/h/kg
Drug metabolism [4]: Metabolite_Notdetected
Stability [5]: Stable
t1/2 [7]: 14 min
half-life [8]: 358 min
Vz (Mus musculus): 32 L/kg
Cmax [10]: 6.83 µg/mL
Tmax [11]: 15 min
Drug metabolism [12]: Metabolite_Detected
inhibition [1]: 83%
IC50 [13]: 2.5 µM
AUC(0-t) [15]: 12.9 µg·h/mL
solubility thermodynamic at 18 h [16]: 1.16 mg/mL (≈ 2780 µM)
SMILES: O=C(CCN1CCOCC1)Nc1ccc2c(-c3cc4ccccc4o3)ccnc2c1O
inhibition (SW-620 [6]): Active
EC50 (SW-620 [9]): 17.4 µM
inhibition (SW-620 [14]): Active

inhibition [1]: 0%
SMILES: CC(C)(C)C(=O)Nc1ccc2c(-c3cc(F)ccc3O)ccnc2c1O

inhibition [1]: 0%
SMILES: CC(=O)Nc1ccc2c(-c3cccc(O)c3)ccnc2c1O

Drug metabolism [4]: Metabolite_Detected
Stability [5]: Stable
inhibition [17]: Active
inhibition [18]: Active
inhibition [19]: Active
IC50 [20]: 1.2 µM
Drug metabolism [21]: Metabolite_Notdetected
inhibition [1]: 100%
IC50 [13]: 2.4 µM
SMILES: COc1cc(NC(C)=O)c(O)c2nccc(-c3ccccc3NC(=O)c3ccccc3)c12
inhibition (SW-620 [6]): Active
EC50 (SW-620 [9]): > 30 µM
inhibition (SW-620 [14]): Active

inhibition [1]: 1%
SMILES: CC(=O)Nc1ccccc1-c1ccnc2c(O)c(NC(=O)CCN3CCOCC3)ccc12

inhibition [1]: 100%
SMILES: CC(=O)Nc1ccc2c(-c3cccc(F)c3)ccnc2c1O

inhibition [1]: 1%
SMILES: CC(=O)Nc1ccccc1-c1ccnc2c(O)c(NC(C)=O)ccc12

inhibition [1]: 100%
IC50 [13]: 5 µM
SMILES: CC(=O)Nc1ccc2c(-c3cccs3)ccnc2c1O
EC50 (SW-620 [9]): > 30 µM
